Measurements published in ChEMBL document CHEMBL2331506, “Design, synthesis, antiviral and cytostatic evaluation of novel isoxazolidine nucleotide analogues with a carbamoyl linker” (Bioorg Med Chem, 2013).
Active and inactive are the calls of the source. The rule behind the calls is not given here.

Key:
[1] = test system: Human immunodeficiency virus 2; assay: Antiviral activity against Human immunodeficiency virus 2 ROD infected in human CEM cells assessed as reduction of virus-induced giant cell formation at 250 uM after 4 to 5 days; format: functional, organism-based; conditions: CCRF-CEM
Method in brief: (§1)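 CEM cells at 3 × 10^5 cells/mL were infected with HIV at 100 CCID50 per mL in the presence of compound dilutions. They were held 4–5 days at 37 °C in humidified CO2. Syncytium (giant cell) formation was scored microscopically, and EC50 was taken as the concentration inhibiting giant cell formation by 50%.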

Feline coronavirus = assay: Antiviral activity against Feline coronavirus infected in cat CRFK cells assessed as reduction of virus-induced cytopathogenicity at 250 uM; format: functional, organism-based
[2] = test system: Vesicular stomatitis virus; assay: Antiviral activity against Vesicular stomatitis virus infected in human HEL cells assessed as reduction of virus-induced cytopathogenicity at 250 uM; format: functional, organism-based
Method in brief: (§2)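 Confluent cell monolayers were infected with 100 CCID50 of virus while exposed to varying compound concentrations. Cytopathicity was scored once it was complete in untreated infected controls. EC50 was taken as the concentration that reduced virus-induced cytopathogenicity by 50%.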

[3] = Cytotoxicity against cat CRFK cells assessed as alteration of cell morphology up to 100 uM by microscopic analysis; format: cell-based, Felis catus
Method in brief: (§3)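 Uninfected host-cell cultures were exposed to compound and examined by microscopy. Cytotoxicity was expressed as the minimum cytotoxic concentration (MCC) causing a microscopically detectable alteration of normal cell morphology.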

Human respirovirus 3 = assay: Antiviral activity against Parainfluenza virus 3 infected in african green monkey Vero cells assessed as reduction of virus-induced cytopathogenicity at 250 uM; format: functional, organism-based
Method in brief: (§4)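 Confluent monolayers (HEL fibroblasts, Vero, or HeLa cells as listed) were infected with 100 CCID50 of virus in the presence of varying compound concentrations. Virus-induced cytopathicity or plaque formation was scored once cytopathicity was complete in untreated infected controls. EC50 was taken as the concentration reducing cytopathogenicity or plaque formation by 50%.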

Human alphaherpesvirus 1 [4] = assay: Antiviral activity against Herpes simplex virus 1 KOS infected in human HEL cells assessed as reduction of virus-induced cytopathogenicity at 250 uM; format: functional, organism-based; method in brief: as §4
CCRF-CEM = assay: Cytostatic activity against human CEM cells assessed as inhibition of cell proliferation after 72 hrs by Coulter counter analysis; format: functional, cell-based
Method in brief: (§5)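 Each well received (5–7.5) × 10^4 tumor cells plus compound. L1210 cells grew 48 h and CEM and HeLa cells grew 72 h, at 37 °C in humidified CO2. Cells were then counted electronically, and IC50 was taken as the concentration inhibiting proliferation by 50%.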

Vero = assay: Cytotoxicity against african green monkey Vero cells assessed as alteration of cell morphology up to 100 uM by microscopic analysis; format: cell-based; conditions: chlorocebus sabaeus; method in brief: as §3
Influenza A virus [5] = assay: Antiviral activity against Influenza A virus H1N1 infected in dog MDCK cells assessed as reduction of virus-induced cytopathogenicity at 250 uM; format: functional, organism-based; method in brief: as §2
Punta Toro virus = assay: Antiviral activity against Punta Toro virus infected in african green monkey Vero cells assessed as reduction of virus-induced cytopathogenicity at 250 uM; format: functional, organism-based; method in brief: as §4
HeLa [6] = assay: Cytotoxicity against human HeLa cells assessed as alteration of cell morphology up to 100 uM by microscopic analysis; format: cell-based; method in brief: as §3
Influenza A virus [7] = assay: Antiviral activity against Influenza A virus H3N2 infected in dog MDCK cells assessed as reduction of virus-induced cytopathogenicity at 250 uM; format: functional, organism-based; method in brief: as §2
L1210 = assay: Cytostatic activity against mouse L1210 cells assessed as inhibition of cell proliferation after 48 hrs by Coulter counter analysis; format: functional, cell-based; conditions: L1210, 48 h; method in brief: as §5
MDCK = assay: Cytotoxicity against dog MDCK cells assessed as alteration of cell morphology up to 100 uM by microscopic analysis; format: cell-based, Canis lupus familiaris; method in brief: as §3
HeLa [8] = assay: Cytostatic activity against human HeLa cells assessed as inhibition of cell proliferation after 72 hrs by Coulter counter analysis; format: functional, cell-based; method in brief: as §5
Influenza B virus = assay: Antiviral activity against Influenza B virus infected in dog MDCK cells assessed as reduction of virus-induced cytopathogenicity at 250 uM; format: functional, organism-based; method in brief: as §2
[9] = test system: Respiratory syncytial virus; assay: Antiviral activity against Respiratory syncytial virus long infected in human HeLa cells assessed as reduction of virus-induced cytopathogenicity at 250 uM; format: functional, organism-based; method in brief: as §4
[10] = test system: Mammalian orthoreovirus 1; assay: Antiviral activity against Reovirus 1 infected in african green monkey Vero cells assessed as reduction of virus-induced cytopathogenicity at 250 uM; format: functional, organism-based; method in brief: as §4
Human alphaherpesvirus 2 = assay: Antiviral activity against Herpes simplex virus 2 G infected in human HEL cells assessed as reduction of virus-induced cytopathogenicity at 250 uM; format: functional, organism-based; conditions: strain G; method in brief: as §4
Human alphaherpesvirus 1 [11] = assay: Antiviral activity against thymidine kinase-deficient, ACV-resistant Herpes simplex virus 1 KOS infected in human HEL cells assessed as reduction of virus-induced cytopathogenicity at 250 uM; format: functional, organism-based; method in brief: as §2
[12] = test system: Human immunodeficiency virus 1; assay: Antiviral activity against Human immunodeficiency virus 1 3B infected in human CEM cells assessed as reduction of virus-induced giant cell formation at 250 uM after 4 to 5 days; format: functional, organism-based; conditions: CCRF-CEM; method in brief: as §1
HEL = assay: Cytotoxicity against human HEL cells assessed as alteration of cell morphology up to 100 uM by microscopic analysis; format: cell-based; method in brief: as §3
[13] = test system: Vesicular stomatitis virus; assay: Antiviral activity against Vesicular stomatitis virus infected in human HeLa cells assessed as reduction of virus-induced cytopathogenicity at 250 uM; format: functional, organism-based; method in brief: as §2
Coxsackievirus B4 = assay: Antiviral activity against Coxsackievirus B4 infected in african green monkey Vero cells assessed as reduction of virus-induced cytopathogenicity at 250 uM; format: functional, organism-based; method in brief: as §4
Felid alphaherpesvirus 1 = assay: Antiviral activity against Feline herpes virus infected in cat CRFK cells assessed as reduction of virus-induced cytopathogenicity at 250 uM; format: functional, organism-based
Sindbis virus = assay: Antiviral activity against Sindbis virus infected in african green monkey Vero cells assessed as reduction of virus-induced cytopathogenicity at 250 uM; format: functional, organism-based; method in brief: as §4

Structure (SMILES) | inhibition [1] | inhibition (Feline coronavirus) | inhibition [2] | Activity [3] | inhibition (Human respirovirus 3) | inhibition (Human alphaherpesvirus 1 [4]) | Activity (Vero) | inhibition (Influenza A virus [5]) | inhibition (Punta Toro virus) | Activity (HeLa [6]) | inhibition (Influenza A virus [7]) | Activity (MDCK) | inhibition (Influenza B virus) | inhibition [9] | inhibition [10] | inhibition (Human alphaherpesvirus 2) | inhibition (Human alphaherpesvirus 1 [11]) | inhibition [12] | Activity (HEL) | inhibition [13] | other results
CCOP(=O)(OCC)[C@H]1C[C@H](C(=O)Nc2cccc(Br)c2)ON1C (racemic) | inactive | inactive | inactive | Non-toxic | inactive | inactive | Non-toxic | inactive | inactive | Non-toxic | inactive | Non-toxic | inactive | inactive | inactive | inactive | inactive | inactive | Non-toxic | inactive | IC50 (CCRF-CEM): ≥ 250 µM; IC50 (L1210): > 250 µM; IC50 (HeLa [8]): 180 µM; inhibition (Coxsackievirus B4): inactive; inhibition (Felid alphaherpesvirus 1): inactive; inhibition (Sindbis virus): inactive
CCOP(=O)(OCC)[C@H]1C[C@H](C(=O)Nc2ccccc2[N+](=O)[O-])ON1C (mixture of isomers) | inactive | inactive | inactive | Non-toxic | inactive | inactive | Non-toxic | inactive | inactive | Non-toxic | inactive | Non-toxic | inactive | inactive | inactive | inactive | inactive | inactive | Non-toxic | inactive | IC50 (CCRF-CEM): ≥ 250 µM; IC50 (L1210): 168 µM; IC50 (HeLa [8]): > 250 µM; inhibition (Coxsackievirus B4): inactive; inhibition (Felid alphaherpesvirus 1): inactive; inhibition (Sindbis virus): inactive
CCOP(=O)(OCC)[C@H]1C[C@H](C(=O)Nc2cccc(F)c2)ON1C (mixture of isomers) | inactive | inactive | inactive | Non-toxic | inactive | inactive | Non-toxic | inactive | inactive | Non-toxic | inactive | Non-toxic | inactive | inactive | inactive | inactive | inactive | inactive | Non-toxic | inactive | IC50 (CCRF-CEM): > 250 µM; IC50 (L1210): > 250 µM; IC50 (HeLa [8]): > 250 µM; inhibition (Coxsackievirus B4): inactive; inhibition (Felid alphaherpesvirus 1): inactive; inhibition (Sindbis virus): inactive
CCOP(=O)(OCC)[C@H]1C[C@H](C(=O)Nc2ccccc2F)ON1C (mixture of isomers) | inactive | inactive | inactive | Non-toxic | inactive | inactive | Non-toxic | inactive | inactive | Non-toxic | inactive | Non-toxic | inactive | inactive | inactive | inactive | inactive | inactive | Non-toxic | inactive | IC50 (CCRF-CEM): > 250 µM; IC50 (L1210): > 250 µM; IC50 (HeLa [8]): ≥ 250 µM; inhibition (Coxsackievirus B4): inactive; inhibition (Felid alphaherpesvirus 1): inactive; inhibition (Sindbis virus): inactive
CCOP(=O)(OCC)[C@H]1C[C@H](C(=O)Nc2ccccc2Br)ON1C (mixture of isomers) | inactive | inactive | inactive | Non-toxic | inactive | inactive | Non-toxic | inactive | inactive | Non-toxic | inactive | Non-toxic | inactive | inactive | inactive | inactive | inactive | inactive | Non-toxic | inactive | inhibition (Coxsackievirus B4): inactive; inhibition (Felid alphaherpesvirus 1): inactive; inhibition (Sindbis virus): inactive
